Data as given in ChEMBL document CHEMBL4043179, “Triple reuptake inhibitors: Design, synthesis and structure-activity relationship of benzylpiperidine-tetrazoles” (Bioorg Med Chem, 2017).

Assays:
Type in all cases: cell-based
[1] = target: T1, Sodium-dependent dopamine transporter (Homo sapiens, UniProt Q01959); test: Inhibition of re-uptake of [3H]-DA at human DAT at 10 uM expressed in HEK293 cells by liquid scintillation counting
[2] = target: T2, Sodium-dependent serotonin transporter (Homo sapiens, UniProt P31645); test: Inhibition of re-uptake of [3H]-5-HT at human SERT expressed in HEK293 cells by liquid scintillation counting
Target sequence in this assay (P31645 whole entry): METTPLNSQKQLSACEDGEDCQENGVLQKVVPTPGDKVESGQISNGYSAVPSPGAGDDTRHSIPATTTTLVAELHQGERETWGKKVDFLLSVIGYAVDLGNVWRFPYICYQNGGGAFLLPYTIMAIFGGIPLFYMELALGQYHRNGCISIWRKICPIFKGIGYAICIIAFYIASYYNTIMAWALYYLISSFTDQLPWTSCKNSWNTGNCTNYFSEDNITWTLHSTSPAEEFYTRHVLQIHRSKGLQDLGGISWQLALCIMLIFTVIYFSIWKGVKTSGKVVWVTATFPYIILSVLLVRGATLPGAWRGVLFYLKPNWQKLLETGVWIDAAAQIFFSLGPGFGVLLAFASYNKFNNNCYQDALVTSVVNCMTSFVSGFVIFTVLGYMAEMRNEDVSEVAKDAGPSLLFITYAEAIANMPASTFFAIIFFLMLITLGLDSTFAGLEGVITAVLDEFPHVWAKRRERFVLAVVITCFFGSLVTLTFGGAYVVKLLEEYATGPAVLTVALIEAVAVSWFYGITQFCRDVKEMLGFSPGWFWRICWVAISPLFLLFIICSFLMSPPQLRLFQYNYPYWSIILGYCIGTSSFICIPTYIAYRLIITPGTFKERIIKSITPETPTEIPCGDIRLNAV

[3] = target: T3, Sodium-dependent noradrenaline transporter (Homo sapiens, UniProt P23975); test: Inhibition of re-uptake of [3H]-NE at human NET expressed in HEK293 cells by liquid scintillation counting
T3 sequence (P23975 whole entry): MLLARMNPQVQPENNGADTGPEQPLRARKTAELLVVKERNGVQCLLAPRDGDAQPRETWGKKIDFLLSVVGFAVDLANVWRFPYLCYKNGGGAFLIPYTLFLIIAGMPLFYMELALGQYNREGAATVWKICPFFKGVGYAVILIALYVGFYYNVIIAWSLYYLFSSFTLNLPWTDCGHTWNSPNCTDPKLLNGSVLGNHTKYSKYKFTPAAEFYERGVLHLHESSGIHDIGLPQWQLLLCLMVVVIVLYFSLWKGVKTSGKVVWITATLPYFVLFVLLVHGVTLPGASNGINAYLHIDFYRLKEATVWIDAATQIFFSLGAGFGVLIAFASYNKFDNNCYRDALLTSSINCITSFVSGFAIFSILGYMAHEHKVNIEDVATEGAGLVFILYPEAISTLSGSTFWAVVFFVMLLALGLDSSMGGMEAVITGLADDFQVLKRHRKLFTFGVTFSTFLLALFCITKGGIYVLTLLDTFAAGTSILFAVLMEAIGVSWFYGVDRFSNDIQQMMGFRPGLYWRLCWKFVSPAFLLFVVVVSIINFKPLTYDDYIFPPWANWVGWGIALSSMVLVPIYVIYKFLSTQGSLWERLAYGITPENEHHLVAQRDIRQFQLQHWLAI
Outline: (§1)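 HEK-293 cells were grown in medium with fetal bovine serum and transfected with human DAT or NET. Uptake of radiolabelled [3H]-DA or [3H]-NE, each at 20 nM in the assay, was measured by liquid scintillation counting. The method follows a literature procedure with slight modification, and reference reuptake inhibitors were run alongside.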

[4] = target: T3, Sodium-dependent noradrenaline transporter; test: Inhibition of re-uptake of [3H]-NE at human NET at 10 uM expressed in HEK293 cells by liquid scintillation counting
[5] = target: T1, Sodium-dependent dopamine transporter; test: Inhibition of re-uptake of [3H]-DA at human DAT expressed in HEK293 cells by liquid scintillation counting; outline: as §1
[6] = target: T2, Sodium-dependent serotonin transporter; test: Inhibition of re-uptake of [3H]-5-HT at human SERT at 10 uM expressed in HEK293 cells by liquid scintillation counting
Target sequence in this assay (P31645 whole entry, looked up): as the sequence (P31645 whole entry) above

T1 sequence (Q01959 whole entry): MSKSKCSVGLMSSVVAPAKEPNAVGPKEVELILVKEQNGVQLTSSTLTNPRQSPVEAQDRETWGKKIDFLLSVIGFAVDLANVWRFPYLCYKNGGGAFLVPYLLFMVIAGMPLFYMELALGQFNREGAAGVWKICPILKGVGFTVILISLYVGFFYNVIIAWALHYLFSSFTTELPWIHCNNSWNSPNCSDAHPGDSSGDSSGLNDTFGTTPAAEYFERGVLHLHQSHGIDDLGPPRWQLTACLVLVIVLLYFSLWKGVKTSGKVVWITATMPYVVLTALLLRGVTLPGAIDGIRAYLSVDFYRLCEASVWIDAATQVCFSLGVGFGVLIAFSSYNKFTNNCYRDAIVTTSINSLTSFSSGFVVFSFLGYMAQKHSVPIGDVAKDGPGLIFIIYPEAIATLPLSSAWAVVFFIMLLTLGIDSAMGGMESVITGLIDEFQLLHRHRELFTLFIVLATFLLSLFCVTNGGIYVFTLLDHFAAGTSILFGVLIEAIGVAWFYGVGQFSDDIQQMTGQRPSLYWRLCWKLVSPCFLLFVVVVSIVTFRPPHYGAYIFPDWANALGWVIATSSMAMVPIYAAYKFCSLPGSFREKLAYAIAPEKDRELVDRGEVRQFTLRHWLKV

inhibition [1] [%] | IC50 [2] [µM] | IC50 [3] [µM] | inhibition [4] [%] | IC50 [5] [µM] | inhibition [6] [%] | Structure (SMILES)
> 55 | 5.13 | 3.46 | > 55 | > 10 | > 55 | Brc1ccccc1-c1nnnn1CCCN1CCC(Cc2ccccc2)CC1
> 55 | 1.32 | 3.96 | > 55 | 6.55 | > 55 | Clc1ccccc1-c1nnnn1CCCN1CCC(Cc2ccccc2)CC1
> 55 | > 10 | 4.34 | > 55 | > 10 | > 55 | Brc1cccc(-c2nnnn2CCCN2CCC(Cc3ccccc3)CC2)c1
> 55 | 0.54 | 3 | > 55 | 5.04 | > 55 | CC(=O)c1cccc(-c2nnnn2CCCN2CCC(Cc3ccccc3)CC2)c1
> 55 | 8.81 | 5.1 | > 55 | 3.74 | > 55 | FC(F)(F)c1cccc(-c2nnnn2CCCN2CCC(Cc3ccccc3)CC2)c1
> 55 | 2 | 2.28 | > 55 | 3.29 | > 55 | Fc1ccc(-c2nnnn2CCCN2CCC(Cc3ccccc3)CC2)cc1
> 55 | 0.88 | 3.03 | > 55 | 4.02 | > 55 | c1ccc(CC2CCN(CCCn3nnnc3-c3ccccc3)CC2)cc1
> 55 | 3.13 | 2.58 | > 55 | 8.32 | > 55 | Clc1ccc(-c2nnnn2CCCN2CCC(Cc3ccccc3)CC2)cc1
> 55 | 3.96 | 3.45 | > 55 | > 10 | > 55 | Clc1cccc(-c2nnnn2CCCN2CCC(Cc3ccccc3)CC2)c1Cl
> 55 | 4.05 | 5.52 | > 55 | > 10 | > 55 | COc1ccc(-c2nnnn2CCCN2CCC(Cc3ccccc3)CC2)cc1
> 55 | 5.25 | 5.02 | > 55 | > 10 | > 55 | O=[N+]([O-])c1ccc(-c2nnnn2CCCN2CCC(Cc3ccccc3)CC2)cc1
> 55 | 1.35 | 3.59 | > 55 | 5.18 | > 55 | Clc1cccc(-c2nnnn2CCCN2CCC(Cc3ccccc3)CC2)c1
> 55 | 4.05 | 3.08 | > 55 | 14.6 | > 55 | CC(=O)c1cccc(-c2nnnn2CCN2CCC(Cc3ccccc3)CC2)c1
> 55 | 0.31 | 2.51 | > 55 | 6 | > 55 | c1ccc(CC2CCN(CCCn3nnnc3-c3cccc4ccccc34)CC2)cc1
> 55 | 1.24 | 1.35 | > 55 | 1.98 | > 55 | O=[N+]([O-])c1ccc(-c2nnnn2CCN2CCC(Cc3ccccc3)CC2)cc1

Structure (SMILES) | inhibition [1] [%] | IC50 [2] [µM] | IC50 [3] [µM] | inhibition [4] [%] | IC50 [5] [µM] | inhibition [6] [%]
c1ccc(CC2CCN(CCn3nnnc3-c3cccc4ccccc34)CC2)cc1 | > 55 | > 10 | > 10 | > 55 | > 10 | > 55
